Data set [1] concerns CHO. Put plainly: Cytotoxicity against Pro3 cells derived from CHO cells with fully functional reduced folate carrier. The note with it: Cricetulus griseus. The class given is cell-based. Put shortly: (§1)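 CHO-derived cells grown in RPMI 1640 medium and exposed continuously to compound for 72 h. Serial dilutions were made in DMSO. Viability was read with a CellTiter-Blue assay. IC50 was taken from dose-response curves over 1 nM to 1 µM.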

Data set [2] has as its system CHO. The data set is described as follows: Cytotoxicity in RFC deficient 43-10 cells derived from CHO cells transfected with human RFC cDNA. The class given is functional, cell-based. The note with it: Cricetulus griseus. Put shortly:
as §1

A short description of data set [3]: Half life of hydrolysis rate in phosphate buffer at pH 8.0. The class given is ADME. Put shortly:
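Prodrug was diluted into 20 mM phosphate buffer, pH 8.0, containing 5% DMSO, with serial dilutions made in the same phosphate. Loss of the parent ester and formation of products were monitored over time by HPLC (UV at 254 and 310 nm). t = 0 is autosampler injection. Ester decay was fit to pseudo-first-order kinetics to give the half-life.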

The test system of data set [4] is CHO. Put plainly: Cytotoxicity against R2 mutant cells derived from CHO cells with reduced expression of RFC. The class given is functional, cell-based. The note with it: Cricetulus griseus. Put shortly: as §1
The nature of data set [5]: Half life of hydrolysis rate in RPMI-1640 medium at pH 8.0. The data set is classed as ADME. In short, it runs like this:
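Prodrug stock was diluted into RPMI-1640 cell medium (pH 8.0) and filtered, and disappearance of the ester was followed by HPLC with UV detection at 254 and 310 nm. t = 0 is the time the autosampler injected the sample. The half-life was determined from the HPLC data.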

Turning to `COP(=O)(CCC(NC(=O)c1ccc(N(C)Cc2cnc3nc(N)nc(N)c3n2)cc1)C(=O)OCOC(=O)C(C)(C)C)CC(CCC(=O)OCOC(=O)C(C)(C)C)C(=O)OCOC(=O)C(C)(C)C` (configuration not stated), the IC50 in data set [1] is greater than 1000 nM; in data set [2], 800 nM; in data set [4], greater than 1000 nM. Also, the values for the half-life in data set [3] and in data set [5] were 3 h and 1 h, respectively.
For `CN(Cc1cnc2nc(N)nc(N)c2n1)c1ccc(C(=O)NC(CCP(=O)(O)CC(CCC(=O)O)C(=O)O)C(=O)O)cc1` (configuration not stated), the IC50 in data set [1], in data set [2] and in data set [4] was greater than 1000 nM throughout.
Turning to `COC(=O)CCC(CP(=O)(O)CCC(NC(=O)c1ccc(N(C)Cc2cnc3nc(N)nc(N)c3n2)cc1)C(=O)OC)C(=O)OC` (configuration not stated), the half-maximal inhibitory concentration (IC50) in data set [1] is 500 nM; in data set [2] it was 300 nM; in data set [4], greater than 1000 nM. Further, in data set [3], the half-life is greater than 100 h.
Turning to `CN(Cc1cnc2nc(N)nc(N)c2n1)c1ccc(C(=O)NC(CCP(=O)(O)CC(CCC(=O)OCOC(=O)C(C)(C)C)C(=O)OCOC(=O)C(C)(C)C)C(=O)OCOC(=O)C(C)(C)C)cc1` (configuration not stated), the IC50 in data set [1] came out at 700 nM; in data set [2], 250 nM; in data set [4], 350 nM. Also, the half-life is 8 h in data set [3] and 3 h in data set [5].

As a reminder, the IC50 is the concentration that gives 50% inhibition. A word on the half-life: it is how long it takes for the measured level to halve. A higher half-life goes with slow decline.
